# In the library only some 5.8% were active in any assay of this set; here they are far more common.
# Tcruzi prolif: inhibitors of T. cruzi proliferation. T. cruzi beta-gal in NIH3T3, GalScreen luminescence, 90 h. inhibition, % at 8.34 µM. 77,000 compounds, 5.9% hits. AID 624255;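 active means mean inhibition above about 93%, with at least 55% of replicates each passing it, limit read from the data, passing the limit was not always enough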
# GASC1 inh: KDM4C (human) demethylase inhibition. GST-KDM4C 2-372, H3K9me3 peptide, LANCE TR-FRET. inhibition, % at 12.5 µM. 96,000 compounds, 0.15% hits. AID 720574;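 active means mean replicate inhibition above about 25%, with at least 55% of replicates also reaching it, limit read from the data, passing the limit was not always enough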
#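 material = GST-tagged GASC-1 (JMJD2C) catalytic fragment, aa 2-372 | amount = enzyme final amount 10 nM | medium = HEPES buffer, pH 7.5, plus ascorbate | also added = H3K9me3 peptide substrate, Fe(II), 2-oxoglutarate | dosing = single dose | times = 30 min demethylation and 1 h detection at room temperature | detection = LANCE TR-FRET | read-out basis = Fall in 671/618 emission ratio as inhibition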
# IDH1 R132H inh: blocks human IDH1 R132H reductase activity; AID 624101; 70,000 compounds, 0.18% hits; diaphorase/resazurin fluorescence, 60 min; inhibition, % at 10 µM; in the data active means inhibition above about 34%;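 further: 0% = DMSO and 100% = no enzyme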
# Target sequence (O75874 whole entry R132H): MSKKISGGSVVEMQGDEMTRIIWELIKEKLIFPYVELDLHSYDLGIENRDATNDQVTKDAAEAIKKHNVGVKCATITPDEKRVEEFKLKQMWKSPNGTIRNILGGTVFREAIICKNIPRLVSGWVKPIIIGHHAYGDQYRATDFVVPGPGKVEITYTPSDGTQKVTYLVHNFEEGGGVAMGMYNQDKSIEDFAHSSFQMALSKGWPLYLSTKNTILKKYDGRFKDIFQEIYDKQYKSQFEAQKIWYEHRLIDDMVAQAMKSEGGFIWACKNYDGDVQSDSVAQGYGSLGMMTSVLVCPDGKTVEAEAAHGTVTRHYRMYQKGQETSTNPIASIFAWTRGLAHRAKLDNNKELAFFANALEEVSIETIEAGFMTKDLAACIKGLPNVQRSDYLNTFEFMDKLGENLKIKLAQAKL
# Pf Dd2 growth: P. falciparum Dd2 growth inhibition | SYBR Green, 72 h; stronger effect = lower value | activity change, % at 10 µM | 94,000 compounds, 2.3% hits; in the data active means activity change below about -80%
# * hit, by the source's call; nt = no result given.
SMILES,Tcruzi prolif,GASC1 inh,IDH1 R132H inh,Pf Dd2 growth
C[C@@H](NC(=O)C[C@@H]1CC[C@@H](NC(=O)CN2CCOCC2)[C@H](CO)O1)c1ccccc1,-56,0,0,9
COc1cccc(C#Cc2ccc([C@H]3[C@@H](CO)N(C(=O)C4CCCC4)[C@H]3C#N)cc2)c1,nt,-2,nt,-94*
COc1cccc(C(=O)Nc2ccc3c(c2)OC[C@@H](C)N(CC2CC2)C[C@@H](C)[C@@H](OC)CN(C)C3=O)c1,14,1,0,-11
C[C@@H]1CCCCO[C@@H](CN(C)C(=O)Nc2cccc3ccccc23)[C@H](C)CN([C@H](C)CO)C(=O)c2cc(NC(=O)c3ccncc3)ccc2O1,60,-3,nt,-85*
C[C@H](CO)N1C[C@H](C)[C@H](CN(C)S(=O)(=O)c2ccccc2F)Oc2ncc(C#Cc3ccccc3)cc2C1=O,-10,nt,0,-55
CC(C)CC#Cc1cnc2c(c1)C(=O)N([C@H](C)CO)C[C@@H](C)[C@@H](CN(C)Cc1ccc(F)cc1)O2,86,-2,0,-34
C[C@@H]1CN([C@@H](C)CO)C(=O)c2cccc(NC(=O)c3cnccn3)c2O[C@@H]1CN(C)Cc1ccc(-c2ccccc2)cc1,36,1,nt,-87*
CCCN(C)C[C@H]1Oc2ncc(C#CC3CC3)cc2C(=O)N([C@H](C)CO)C[C@H]1C,63,0,0,-83*
C[C@@H]1CN([C@@H](C)CO)C(=O)c2cc(NC(=O)Nc3ccc(C(F)(F)F)cc3)ccc2O[C@@H](C)CCCCO[C@@H]1CN(C)CC1CCCCC1,100*,-5,1,-49
COc1cccc(S(=O)(=O)N(C)C[C@H]2Oc3ncc(C#CC(C)C)cc3C(=O)N([C@H](C)CO)C[C@H]2C)c1,74,1,nt,-20
C[C@H]1CCCCO[C@@H](CN(C)C(=O)C2CCCCC2)[C@@H](C)CN([C@@H](C)CO)C(=O)c2cc(NC(=O)NC3CCCCC3)ccc2O1,89,0,nt,-82*
COc1cccc(S(=O)(=O)Nc2ccc3c(c2)[C@@H]2C[C@H](CC(=O)NCc4ccc(Cl)cc4)O[C@@H](CO)[C@@H]2O3)c1,66,-3,0,-82*
N#C[C@H]1[C@H](c2ccc(-c3cccc(F)c3)cc2)[C@H](CO)N1C(=O)c1cccnc1,91,-3,nt,-91*
COc1ccc2c3c(n(C)c2c1)[C@@H](CO)N(C(C)=O)CC31CCN(C(=O)Nc2ccc(F)cc2)CC1,nt,-1,nt,-83*
CCCN(C)C[C@@H]1OCc2cn(nn2)CCCC(=O)N([C@H](C)CO)C[C@@H]1C,15,-1,3,6
C/C=C/c1ccc2c(c1)O[C@@H](CN(C)C(=O)Cc1ccncc1)[C@H](C)CN([C@H](C)CO)S2(=O)=O,17,-1,2,-84*
CN1C[C@@H]2[C@H](c3ccccc31)[C@@H](CO)N2Cc1ccccc1F,-96,0,nt,-14
COc1ccc(C#Cc2ccc3c(c2)[C@H]2[C@H](CCN2C(=O)C2CCC2)[C@@H](CO)N3)cc1,nt,-2,nt,-86*
C[C@@H]1CN([C@@H](C)CO)C(=O)Cc2cc(NC(=O)Nc3ccc(C(F)(F)F)cc3)ccc2O[C@@H]1CN(C)CC1CC1,70,-3,nt,-83*
C[C@@H]1CN([C@H](C)CO)C(=O)c2cc(N(C)C)ccc2O[C@@H](C)CCCCO[C@@H]1CN(C)S(=O)(=O)c1ccccc1,73,1,2,-66
COCCNC(=O)C[C@H]1CC[C@@H]2[C@@H](COc3ccc(NC(C)=O)cc3C(=O)N2C)O1,69,0,nt,-64
COc1cccc(S(=O)(=O)Nc2ccc3c(c2)[C@@H]2C[C@H](CC(=O)O)O[C@@H](CO)[C@@H]2O3)c1,16,-1,0,-14
Cc1cc(C(=O)Nc2cccc3c2O[C@@H](CN(C)Cc2ccc(C(=O)Nc4ccccc4N)cc2)[C@H](C)CN([C@H](C)CO)C3=O)n(C)n1,98,16,0,-92*
C=CC1C(=C)CCC2C1CCC1C(C)(C(=O)O)CCCC21C (stereo unspecified),nt,nt,0,nt
CNC[C@@H]1Oc2ccc(NC(=O)Cc3cn(C)c4ccccc34)cc2C(=O)N([C@H](C)CO)C[C@H]1C,16,2,-38,8

# Source: PubChem BioAssay (Broad Institute)
